Data reported in ChEMBL document CHEMBL4359879, “Synthesis and evaluation of 2-carboxy indole derivatives as potent and selective anti-leukemic agents” (Eur J Med Chem, 2019).
Calls of active or inactive are those of the source. The calls are words filed in the database; no cut-off is given here.

Experiments:
[1] = system: HL-60; assay: Effect on human HL60 cells assessed as fold change in FOXJ2 gene expression at 1.085 uM incubated for 6 hrs by microarray-based method; type: functional
How it was run: (§1)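 HL60 cells were treated in triplicate with 1.085 µM or vehicle for 6 h. Total RNA was extracted with on-column DNase treatment and profiled on expression arrays.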

[2] = system: HL-60; assay: Effect on human HL60 cells assessed as fold change in SGOL1 gene expression at 1.085 uM incubated for 6 hrs by microarray-based method; type: functional; how it was run: as §1
[3] = system: RS4-11; assay: Effect on human RS4:11 cells assessed as increase in p53 protein expression at 300 nM incubated for 15 to 360 mins by Western blot analysis; type: functional, cell-based
How it was run: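 Leukemia cells (RS4;11, CEM, HL60) treated with 300 nM for 0, 15, 30, 60 and 360 min. Western blotting for β-tubulin and p53, with lamin B1 as loading control and chemiluminescent detection.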

[4] = system: HL-60; assay: Effect on human HL60 cells assessed as fold change in GDAP1 gene expression at 1.085 uM incubated for 6 hrs by microarray-based method; type: functional; how it was run: as §1
[5] = system: HL-60; assay: Effect on human HL60 cells assessed as fold change in NCBP2-AS2 gene expression at 1.085 uM incubated for 6 hrs by microarray-based method; type: functional; how it was run: as §1
[6] = system: HL-60; assay: Effect on human HL60 cells assessed as fold change in TAF15 gene expression at 1.085 uM incubated for 6 hrs by microarray-based method; type: functional; how it was run: as §1
[7] = system: HL-60; assay: Induction of cell cycle arrest in human HL60 cells assessed as accumulation of cells at S phase at EC50 incubated for 12 hrs by PI staining based flow cytometric analysis (reference value: 19.0%); type: functional
[8] = system: HL-60; assay: Effect on human HL60 cells assessed as fold change in USP24 gene expression at 1.085 uM incubated for 6 hrs by microarray-based method; type: functional
[9] = system: HL-60; assay: Induction of differentiation in human HL60 cells assessed as increase in CD11b positive cells incubated for 48 hrs by 7-AAD staining-based flow cytometric analysis; type: functional, cell-based
How it was run: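 Vitamin D3 at 100 nM and ATRA at 2 μM served as positive controls. Stained with APC anti-CD11b and PE anti-CD14 for 30 min at 4 °C, then 7-AAD.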

[10] = system: RS4-11; assay: Induction of DNA damage in human RS4:11 cells assessed as accumulation of cells at G1 phase at 300 nM incubated for 18 hrs in presence of H2AX antibody by immunofluorescent staining based flow cytometric analysis relative to control; type: functional
How it was run: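 RS4;11 cells treated with 300 nM or DMSO vehicle for 18 h, then pulsed with 10 μM BrdU for 1 h. Harvested cells immunostained for BrdU/PI (cell cycle), γH2AX (DNA damage) and PARP (apoptosis). Multicolor flow cytometry gated G1, sub-G2-like, G2/M and sub-G0/G1 populations.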

COC(=O)c1[nH]c2cc(OC)ccc2c1-c1ccc(C(F)(F)F)cc1
fold change (FC) [1]: 1.62
fold change (FC) [2]: 1.52
Activity [3]: Active
fold change (FC) [4]: -1.61
fold change (FC) [5]: -1.58
fold change (FC) [6]: 1.75
Activity [7]: 19.1%
fold change (FC) [8]: 1.74
Activity [9]: Dose-dependent effect
Activity [10]: 6.9%
